Experimental data from different studies.
Compare with care: the assays were run in different laboratories.
Target: Serine/threonine-protein kinase N1 (PKN1, Homo sapiens, UniProt Q16512)

SMILES	observed	action	method	tested at	quantity	result
COc1cc2ncnc(Nc3ccc(F)c(Cl)c3)c2cc1OCCCN1CCOCC1	cell-free assay			0.5 µM	remaining signal	105%
CN(C)C1CCN(CC#Cc2nn(C3CCCC3)c3nc(NCc4ccccc4)ncc23)C1 (stereo not drawn)	enzyme activity	inhibitor	FRET	0.1 µM	inhibition	-1%
CC(=O)c1c(C)c2cnc(Nc3ccc(N4CCNCC4)cn3)nc2n(C2CCCC2)c1=O.Cl	enzyme activity	inhibitor		1 µM	activity vs control	96%
COc1cc(-c2cn(C3CCc4c(F)cccc4N(CC(F)(F)F)C3=O)nn2)ccc1-n1cnc(C)c1 (stereo not drawn)	cell-free assay		competition with immobilised ligand	1 µM	remaining binding	96%
CC(C)(O)[C@H]1CC[C@H](Nc2ccc3ncc(-c4cccc(C(F)(F)F)c4)n3n2)CC1	enzyme activity	inhibitor		1 µM	remaining activity	65.5%
Cc1c[nH]c2nccc(Oc3c(F)cc(Nc4cc(Cl)nc(N)n4)cc3F)c12	cell-free assay		competition with immobilised ligand	0.1 µM	remaining binding	72%
CC(C)NC[C@@H](C(=O)N1CCN(c2ncnc3c2[C@H](C)C[C@H]3O)CC1)c1ccc(Cl)cc1	enzyme activity	inhibitor		1 µM	activity vs control	1%
CCCCNc1ncc2c(-c3ccc(F)cc3)nn(C[C@H]3CC[C@H](N)CC3)c2n1	target engagement in cells	inhibitor	chemoproteomics	20 mM	inhibition	-43.3%
Cc1cc(F)c(Nc2ncnc3cc(OCc4ccccc4)ccc23)cc1O.Cl	enzyme activity	inhibitor		1 µM	activity vs control	89%
Cn1c2c(c3ccc(Cl)c(Cl)c31)C(C#N)C1(CCOCC1)NC2=O (stereo not drawn)	thermal stability		DSF	10 µM	ΔTm	0.2 °C
O=C1Nc2ccc(Cl)cc2C1=Cc1cc(Cl)c(O)c(Cl)c1	cell-free assay			0.5 µM	remaining signal	93%
O=c1c(O)c(-c2ccc(O)c(O)c2)oc2cc(O)cc(O)c12	enzyme activity	inhibitor		1 µM	activity vs control	69%
CS(=O)(=O)N1CCCC(NC(=O)[C@H](CCC2CCCCC2)NC(=O)c2ccc(CNc3ncnc4c3nnn4-c3ccccc3)cc2)C1 (stereo partly drawn)	cell-free assay		competition with immobilised ligand	0.1 µM	remaining binding	98%
COc1cccc2c(NCc3ccccc3)nc(-n3c(N)nc4ccccc43)nc12	target engagement in cells	inhibitor	chemoproteomics	20 mM	inhibition	0.9%
Nc1ncnc2occ(-c3ccc(NC(=O)Nc4cc(C(F)(F)F)ccc4F)cc3)c12	cell-free assay	inhibitor		20 µM	remaining signal	83%
CC1(C)NC(=O)c2[nH]c3c(Cl)c(Cl)ccc3c2C1C#N (stereo not drawn)	thermal stability		DSF	10 µM	ΔTm	0.4 °C
CCCOc1ccc([C@H]2[C@H](C(=O)O)[C@@H](c3ccc4c(c3)OCO4)CN2CC(=O)Nc2c(CC)cccc2CC)cc1	cell-free assay		competition with immobilised ligand	1 µM	remaining binding	87%
COc1cc(-c2cc(-c3ccc(N4CCNCC4)cc3)cnc2C)cc(OC)c1OC	enzyme activity	inhibitor		1 µM	inhibition	6%
Cc1ccc(NC(=O)c2ccc(CN3CCN(C)CC3)cc2)cc1Nc1nc(-c2cccnc2)cs1	cell-free assay			0.5 µM	remaining signal	99.3%
C[C@@]1(Cc2ccc(C#N)cc2)C(=O)N(c2cc(Cl)cc(Cl)c2)c2ncc(C(=O)NC3(c4nc(C5CCC5)no4)CC3)n21	cell-free assay		competition with immobilised ligand	1 µM	remaining binding	100%

SMILES	observed	action	method	tested at	quantity	result
Cl.OC1CCC(Nc2ncc3nc(Nc4c(F)cc(F)cc4F)n(C4CCOC4)c3n2)CC1 (stereo not drawn)	enzyme activity	inhibitor		1 µM	activity vs control	98%
Cc1sc(C(=O)NC2COC2)cc1-n1cc(NC(=O)Nc2c(F)cccc2Cl)cn1	enzyme activity	inhibitor		10 µM	remaining activity	76.8%
C[C@@H](c1ccc2nccn2c1)n1nnc2ncc(-c3cnn(C)c3)nc21	enzyme activity	inhibitor		1 µM	activity vs control	91%
C[S+]([O-])c1ccc(-c2nc(-c3ccncc3)c(-c3ccc(F)cc3)[nH]2)cc1 (stereo not drawn)	cell-free assay			0.5 µM	remaining signal	96.5%
CO[C@@H](C)Cn1c(=O)n(C)c2cnc3ccc(-c4cncc(C(C)(C)O)c4)cc3c21	enzyme activity	inhibitor		1 µM	activity vs control	94%
CC(C)(C)c1nc2c(s1)c1nc(N)ncc1c1ccc(NS(=O)(=O)c3c(F)cccc3F)c(F)c12	enzyme activity	inhibitor	radiometric	1 µM	remaining activity	102%
CCCCN(CCCC)C(=O)CN1C[C@H](c2cc(OC)c3c(c2)OCO3)[C@@H](C(=O)O)[C@@H]1CC(C)(C)CCC	cell-free assay		competition with immobilised ligand	1 µM	remaining binding	100%
COc1cc2ncnc(Nc3ccc(Oc4ccccc4)c(C)c3C)c2cc1OC	enzyme activity	inhibitor		1 µM	inhibition	4%
CNC(=O)Nc1ccc2c(c1)CC[C@@]21OC(=O)N(CC(=O)N(Cc2ccc(F)cc2)[C@@H](C)C(F)(F)F)C1=O	cell-free assay		competition with immobilised ligand	1 µM	remaining binding	85%
Oc1ccc(-c2nc(-c3ccncc3)c(-c3ccc(F)cc3)[nH]2)cc1	cell-free assay			0.5 µM	remaining signal	78.9%
Cn1c2c(c3ccc(Cl)c(Cl)c31)C(C#N)C1(CCCC1)NC2=O (stereo not drawn)	thermal stability		DSF	10 µM	ΔTm	-0.5 °C
O=C(CSc1nc2nccnc2c(=O)n1CCc1ccccc1)Nc1nccs1	enzyme activity	inhibitor		10 µM	inhibition	4%
Cc1ccc(C(=O)NCc2ccsc2)cc1C#Cc1cn(C(C)C)c2ncnc(N)c12	enzyme activity	inhibitor		1 µM	activity vs control	93%
Cn1c2c(Cl)c(Cl)ccc2c2cc(N)[nH]c(=O)c21	thermal stability		DSF	10 µM	ΔTm	0.6 °C
CN1CC(Oc2cnc(C#N)cc2-c2ccn3nc(NC(=O)C4CC4)cc3c2)C1	enzyme activity	inhibitor		1 µM	inhibition	-9%
C[C@H](NC(=O)c1cnc2n1[C@](C)(Cc1ccc(C#N)cc1)C(=O)N2c1cc(Cl)c(F)c(Cl)c1)C(=O)NC1(c2ccccn2)CC1	cell-free assay		competition with immobilised ligand	1 µM	remaining binding	100%
CCOc1cc(-c2nncn2C)ccc1Nc1ncc2cc(C)nc(NCC(C)(C)C)c2n1	enzyme activity	inhibitor	FRET	1 µM	inhibition	< 15%
Cc1c(NC(=O)c2cc3c(s2)CCCC3)cccc1-c1cn(C)c(=O)c(Nc2ccc([C@@H]3C(=O)N(C)CCN3C)cc2)n1	enzyme activity	inhibitor		1 µM	activity vs control	76%
Cn1cncc1C1=CN(c2ncnc3[nH]cnc23)CCS1	enzyme activity	inhibitor	radiometric	2 µM	inhibition	87.7%
